The values below come from article PMC7007182 (Molecular imaging and biology, 2020).

Residues, ends and D or L forms follow the SMILES beside them. *: point of attachment. NOTA(2S-Bn(4-NHCS)) = O=C(O)CN1CCN(CC(=O)O)C[C@H](Cc2ccc(NC(=S)*)cc2)N(CC(=O)O)CC1

Series [1] deals with GPC3-positive HepG2 cells. Put plainly: Cellular uptake in GPC3-positive HepG2 cells. It is filed as cell-based. The following applies: 60 min incubation, peak value; n = 4/group, mean ± SD. In short, it runs like this:
(§1)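 Uptake of the Al[18F]F-labelled peptide (radiochemical purity >97 % by HPLC) was measured as a time course in GPC3-positive HepG2 and GPC3-negative McA-RH7777 cells. Uptake is expressed as a percentage. n = 4 per group; mean ± SD.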

Series [2] relates to GPC3-positive HepG2 cells. Put plainly: Cell efflux in GPC3-positive HepG2 cells. It is filed as cell-based. The following applies: for cell-associated radioactivity at end of efflux study: end of 1 h efflux study; for cell-associated radioactivity at start of efflux study: start of 1 h efflux study. In short, it runs like this:
(§2)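 Efflux of the Al[18F]F-chelated radiolabelled peptide was followed over time in GPC3-positive HepG2 and GPC3-negative McA-RH7777 hepatoma cells. Cell-associated radioactivity was tracked across the efflux period. n = 4 per group; mean ± SD.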

In another series the test system is HepG2 cells. Put plainly: Internalization in HepG2 cells. It is filed as cell-based. The following applies: HepG2 cells at 2 h.
A short description of series [3]: In vitro stability in PBS. The class given is physicochemical. The following applies: PBS at room temperature, 2 h incubation, HPLC analysis. A digest of the protocol:
(§3)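 Radiotracer prepared by Al[18F]F chelation: peptide, AlCl3, acetic acid and acetonitrile with [18F]fluoride, heated at 100 °C for 10 min. Product purified on a C18 cartridge, eluted with ethanol/10 mM HCl, diluted in saline and sterile-filtered. Incubated 2 h in PBS (room temperature) or mouse serum (37 °C). Percent intact tracer by reverse-phase HPLC.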

Series [4] can be described thus: In vitro stability in mouse serum. The class given is in vitro ADME. The following applies: mouse serum at 37 °C, 2 h incubation, HPLC analysis. In short, it runs like this: as §3
Series [5] in a line: MicroPET/CT imaging, GPC3-positive HepG2 tumor model. It is filed as in vivo, nude mice. The following applies: nude, mouse, iv, 5.55 MBq, total radioactivity. In short, it runs like this:
(§4)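 Nude mice carried subcutaneous HepG2 or McA-RH7777 xenografts (n = 3 per group). Each received 5.55 MBq tracer i.v. under isoflurane. 10-min static microPET/CT scans at 30, 60 and 120 min; 3D-OSEM reconstruction, CT attenuation correction, decay-corrected. %ID/g from ROIs drawn over entire organs. Tumor/muscle, tumor/liver and tumor/kidney ratios calculated from PET data. Mean ± SD; ANOVA or t test.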

Series [6] in a line: Ex vivo biodistribution, HepG2 tumor model. The class given is in vivo, mice. The following applies: mouse, total radioactivity.
For series [7], the system named is GPC3-negative McA-RH7777 cells. Put plainly: Cellular uptake in GPC3-negative McA-RH7777 cells. The class given is cell-based. The following applies: 60 min incubation; n = 4/group, mean ± SD. In short, it runs like this: as §1
Series [8] concerns GPC3-negative McA-RH7777 cells. Put plainly: Cell efflux in GPC3-negative McA-RH7777 cells. It is filed as cell-based. The following applies: efflux study. In short, it runs like this:
as §2

Series [9] is described as follows: MicroPET/CT imaging, GPC3-negative McA-RH7777 tumor model. The class given is in vivo, nude mice. The following applies: nude, mouse, iv, 5.55 MBq, total radioactivity. In short, it runs like this:
as §4

As to `CC(C)C[C@H](NC(=O)[C@H](CCCNC(=N)N)NC(=S)Nc1ccc(C[C@H]2CN(CC(=O)O)CCN(CC(=O)O)CCN2CC(=O)O)cc1)C(=O)N[C@@H](CC(N)=O)C(=O)N[C@H](C(=O)NCC(=O)NCC(=O)N[C@H](C(=O)N[C@@H](Cc1ccc(O)cc1)C(=O)N[C@@H](Cc1ccccc1)C(=O)N[C@@H](CC(C)C)C(=O)N[C@H](C(=O)N[C@H](C(=O)N[C@@H](CCCNC(=N)N)C(=O)N[C@@H](CCC(N)=O)C(=O)O)[C@@H](C)O)[C@@H](C)O)[C@@H](C)O)C(C)C` [Al[^18F]F-GP2076] ({NOTA(2S-Bn(4-NHCS))}-RLNVGGTYFLTTRQ-OH; N-terminus and C-terminus assumed) [listing 1 of 2 here], the “cell uptake in HepG2 cells” value in series [1] turned out to be 1.08 ± 0.04%. Besides, in series [2], the “cell-associated radioactivity at end of efflux study” value stood at 0.21% and the “cell-associated radioactivity at start of efflux study” value came out at 1.04%. Further, the internalization with HepG2 cells is recorded as < 10 % of cell uptake. Also, the “intact radiotracer in PBS” value in [3] was more than 95%. The “intact radiotracer in mouse serum” value in [4] is more than 95%.
For orientation: tissue uptake means the share of the injected amount in each gram of the tissue. `CC(C)C[C@H](NC(=O)[C@H](CCCNC(=N)N)NC(=S)Nc1ccc(C[C@H]2CN(CC(=O)O)CCN(CC(=O)O)CCN2CC(=O)O)cc1)C(=O)N[C@@H](CC(N)=O)C(=O)N[C@H](C(=O)NCC(=O)NCC(=O)N[C@H](C(=O)N[C@@H](Cc1ccc(O)cc1)C(=O)N[C@@H](Cc1ccccc1)C(=O)N[C@@H](CC(C)C)C(=O)N[C@H](C(=O)N[C@H](C(=O)N[C@@H](CCCNC(=N)N)C(=O)N[C@@H](CCC(N)=O)C(=O)O)[C@@H](C)O)[C@@H](C)O)[C@@H](C)O)C(C)C` [Al[^18F]F-GP2076] ({NOTA(2S-Bn(4-NHCS))}-RLNVGGTYFLTTRQ-OH; N-terminus and C-terminus assumed) [listing 2 of 2 here]: the results for the tissue to tissue ratio at 1 h in [5] (HepG2 tumor / kidneys), in series [5] (HepG2 tumor / liver) and in series [5] (HepG2 tumor / muscle) were 0.31 ± 0.04, 0.59 ± 0.14 and 5.13 ± 2.08, respectively. In addition, the tissue to tissue ratio at 0.5 h in series [5] (HepG2 tumor / liver) came out at 0.43 ± 0.06; in series [5] (HepG2 tumor / muscle), 5.56 ± 1.36. Further, the tissue to tissue ratio at 2 h in series [5] (HepG2 tumor / liver) came out at 0.46 ± 0.4; in [5] (HepG2 tumor / muscle), 2.68 ± 0.29. Further, the tissue uptake at 0.5 h in series [5] (HepG2 tumor) amounted to 2.2 ± 0.36 %ID/g; in series [5] (kidneys), 9.83 ± 3.69 %ID/g; in series [5] (liver), 5.1 ± 0.53 %ID/g. Besides, the tissue uptake at 1 h in series [5] (HepG2 tumor) is 2.13 ± 0.55 %ID/g; in series [5] (kidneys), 7.03 ± 2.32 %ID/g; in [5] (liver) it was 3.7 ± 0.98 %ID/g; in series [6] (HepG2 tumor), 1.13 ± 0.02 %ID/g; in [6] (liver), 2.3 ± 0.56 %ID/g. In [5] (HepG2 tumor), the tissue uptake at 2 h stood at 0.73 ± 0.32 %ID/g.
For the compound `CC(C)C[C@H](NC(=O)[C@H](CCCNC(=N)N)NC(=O)[C@H](CC(N)=O)NC(=O)[C@H](CC(=O)O)NC(=O)[C@H](CCCNC(=N)N)NC(=O)CNC(=O)CNC(=O)CNC(=S)Nc1ccc(C[C@H]2CN(CC(=O)O)CCN(CC(=O)O)CCN2CC(=O)O)cc1)C(=O)N[C@@H](CC(N)=O)C(=O)N[C@H](C(=O)NCC(=O)NCC(=O)N[C@H](C(=O)N[C@@H](Cc1ccc(O)cc1)C(=O)N[C@@H](Cc1ccccc1)C(=O)N[C@@H](CC(C)C)C(=O)N[C@H](C(=O)N[C@H](C(=O)N[C@@H](CCCNC(=N)N)C(=O)N[C@@H](CCC(N)=O)C(=O)O)[C@@H](C)O)[C@@H](C)O)[C@@H](C)O)C(C)C` [Al[^18F]F-GP2633] ({NOTA(2S-Bn(4-NHCS))}-GGGRDNRLNVGGTYFLTTRQ-OH; N-terminus and C-terminus assumed) [listing 1 of 2 here], in [1], the “cell uptake in HepG2 cells” value was 1.15 ± 0.05%. In addition, the “cellular uptake in McA-RH7777 cells” value in [7] worked out at 0.30 ± 0.03%. In series [2], the “cell-associated radioactivity at end of efflux study” value amounted to 0.27% and the “cell-associated radioactivity at start of efflux study” value came out at 1.13%. The “time for radioactivity to wash out to the baseline” value in series [8] was not above 5 min. The internalization in the series with HepG2 cells is < 10 % of cell uptake. The “intact radiotracer in PBS” value in [3] is recorded as more than 98%. For the same compound, the “intact radiotracer in mouse serum” value in [4] was more than 98%.
Take `CC(C)C[C@H](NC(=O)[C@H](CCCNC(=N)N)NC(=O)[C@H](CC(N)=O)NC(=O)[C@H](CC(=O)O)NC(=O)[C@H](CCCNC(=N)N)NC(=O)CNC(=O)CNC(=O)CNC(=S)Nc1ccc(C[C@H]2CN(CC(=O)O)CCN(CC(=O)O)CCN2CC(=O)O)cc1)C(=O)N[C@@H](CC(N)=O)C(=O)N[C@H](C(=O)NCC(=O)NCC(=O)N[C@H](C(=O)N[C@@H](Cc1ccc(O)cc1)C(=O)N[C@@H](Cc1ccccc1)C(=O)N[C@@H](CC(C)C)C(=O)N[C@H](C(=O)N[C@H](C(=O)N[C@@H](CCCNC(=N)N)C(=O)N[C@@H](CCC(N)=O)C(=O)O)[C@@H](C)O)[C@@H](C)O)[C@@H](C)O)C(C)C` [Al[^18F]F-GP2633] ({NOTA(2S-Bn(4-NHCS))}-GGGRDNRLNVGGTYFLTTRQ-OH; N-terminus and C-terminus assumed) [listing 2 of 2 here]: the tissue to tissue ratio at 1 h in [5] (HepG2 tumor / kidneys) was determined as 0.09 ± 0.01; in series [5] (HepG2 tumor / liver), 2 ± 0.18; in series [5] (HepG2 tumor / muscle), 12.2 ± 0.62; in series [9] (McA-RH7777 tumor / muscle), 6.2 ± 2.67. In addition, the tissue to tissue ratio at 0.5 h in series [5] (HepG2 tumor / liver) came to 1.77 ± 0.2; in series [5] (HepG2 tumor / muscle), 9.11 ± 0.79; in series [9] (McA-RH7777 tumor / muscle), 3.87 ± 1.97. In addition, the tissue to tissue ratio at 2 h is 1.28 ± 0.25 in [5] (HepG2 tumor / liver) and 6.2 ± 1.8 in series [5] (HepG2 tumor / muscle). For the same compound, the tissue uptake at 0.5 h in series [5] (HepG2 tumor) came to 3.13 ± 0.31 %ID/g; in series [5] (kidneys) it was 39.4 ± 0.98 %ID/g; in series [5] (liver) it was 1.8 ± 0.36 %ID/g; in series [9] (McA-RH7777 tumor) it was 1.75 ± 0.05 %ID/g. Besides, the tissue uptake at 1 h in series [5] (HepG2 tumor) is 3.37 ± 0.35 %ID/g; in series [5] (kidneys), 36.9 ± 2.05 %ID/g; in [5] (liver) it was 1.7 ± 0.26 %ID/g; in series [9] (McA-RH7777 tumor), 1.64 ± 0.03 %ID/g; in [6] (HepG2 tumor), 1.96 ± 0.29 %ID/g; in series [6] (liver), 0.97 ± 0.07 %ID/g. The tissue uptake at 2 h in series [5] (HepG2 tumor) was 1.3 ± 0.17 %ID/g; in [9] (McA-RH7777 tumor), 0.66 ± 0.06 %ID/g.
